Screening results as filed in PubChem BioAssay.
CHOP inhibitor – blocks CHOP induction under ER stress. CHO-K1 CHOP-promoter luciferase, tunicamycin-induced, 15-18 h. inhibition, % at 10 µM. hit rate 3.8% among 220,000. AID 2732;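 active means compounds that reduced the stress-induced luciferase reporter signal by more than about 70% of percent inhibition, limit read from the data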
S1P3 antagonist – blocks the human S1P3 receptor; Q99500; inhibition, % at 4.98 µM; hit rate 0.27% among 170,000; AID 485; CHO S1P3 NFAT-BLA reporter, FRET fluorescence, antagonist mode;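 active means inhibition above the plate cutoff, the mean inhibition of test wells on that plate plus 3 SD, cut at about 28% in these data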;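 further: cells challenged with S1P at its EC80 of 0.8 µM; blue over green emission ratio from cleaved BLA substrate after 4 h stimulation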
Mdm2 ligase inh – blocks human Mdm2 ubiquitin ligase activity | signal enhancement, % at 5 µM | hit rate 0.11% among 210,000 | cell-based MDM2 ubiquitination luciferase reporter, 2 h; 0 = plate control, 100 = twice control, blank-subtracted;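 active means signal enhancement of 30% or more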;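 further: luminescence tracks abundance of the self-degrading MDM2-luciferase fusion protein; higher signal means inhibition of MDM2 E3 ligase activity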
Target sequence (Q00987 whole entry, looked up, the tested form may be a part): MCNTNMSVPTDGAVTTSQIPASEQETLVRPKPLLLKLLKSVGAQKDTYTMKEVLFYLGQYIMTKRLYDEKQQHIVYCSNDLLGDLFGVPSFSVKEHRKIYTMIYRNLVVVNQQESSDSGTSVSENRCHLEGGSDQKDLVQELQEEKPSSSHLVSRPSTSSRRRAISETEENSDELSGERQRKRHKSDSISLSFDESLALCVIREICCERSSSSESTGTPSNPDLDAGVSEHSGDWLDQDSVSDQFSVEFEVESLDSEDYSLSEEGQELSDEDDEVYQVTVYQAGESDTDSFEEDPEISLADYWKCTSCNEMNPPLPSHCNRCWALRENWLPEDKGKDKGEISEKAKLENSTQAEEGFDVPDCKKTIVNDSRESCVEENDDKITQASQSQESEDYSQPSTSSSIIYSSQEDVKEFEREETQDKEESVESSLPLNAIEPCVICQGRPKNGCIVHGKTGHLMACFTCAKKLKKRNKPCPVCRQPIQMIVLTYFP
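Timing – 2 h compound exposure at 37 °C · Assay system – mammalian cells stably expressing self-ubiquitinating, self-degrading MDM2 E3–luciferase fusion · Amount – 2000 cells seeded into each well · Measure – % luminescence enhancement versus blank-corrected plate control mean · Measured by – SteadyLite luminescence, 15 min reagent step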
Hsp70 activator – switches on Hsp70 transcription | HeLa Hsp70 promoter luciferase reporter, luminescence; scaled: vehicle 0, proteasome-inhibitor control 100% | activation, % at 10 µM | hit rate 0.04% among 200,000;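 active means activation above the mean across all tested compounds plus 3 SD, cutoff set per campaign, cut at about 5.5% in these data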
Hits are given with their value; n = inactive; x = no result given. Compounds with a hit are over-represented: about 4% of the library has one in this group of screens.

SMILES	CHOP inhibitor	S1P3 antagonist	Mdm2 ligase inh	Hsp70 activator
COc1cccc(C2=NOC(C(=O)Nc3cc(C)on3)C2)c1OC (configuration not stated)	n	n	x	x
Cc1ccc(NC(=O)CSc2n[nH]c(=O)n2C2CC2)cc1S(=O)(=O)N1CCOCC1	n	n	n	n
O=C(CCN1C(=O)C2C3CCC(C3)C2C1=O)Nc1ccccc1C(F)(F)F (configuration not stated)	n	n	n	n
CCNC(=S)N/N=C/c1ccc(OCc2ccc(C(=O)OC)cc2)cc1	n	n	n	n
CC(C)N(C(=O)c1ccccc1-c1ccccc1)C(C)C	n	x	n	n
CCc1c(C)nc2ncnn2c1NCCc1ccc(Cl)cc1	71	n	n	n
CS(=O)(=O)N1CCC(C(=O)NCc2ccc(Cl)cc2Cl)CC1	n	n	n	n
CCCN1CCC(NCc2cn(C)nc2-c2ccc(Oc3ccccc3)cc2)CC1	n	n	n	x
O=C(Cc1ccc(Cl)cc1Cl)Nc1cccc(S(=O)(=O)Nc2ccccc2F)c1	87	n	n	n
CCC(=O)N1CCN(c2ccc(Cl)cc2NC(=O)Cc2ccc(Cl)cc2)CC1	80.5	x	n	n
O=C(Nc1ccc(C(F)(F)F)cc1)c1cc(S(=O)(=O)NCC2COc3ccccc3O2)ccc1F (configuration not stated)	82	n	x	n
Cc1c(C(=O)Nc2ccc(-c3nnc4n3CCCCC4)cc2)oc2c1ccc1ccccc12	95	n	x	n
Cc1cc(-c2nnc(SCC(=O)Nc3nc(-c4ccc(Cl)cc4)cs3)o2)no1	n	n	x	x
O=[N+]([O-])c1ccc(Cl)c(-c2ccc(/C=N/c3c(-c4ccco4)nc4ccccn34)o2)c1	n	x	n	n
C=CCn1c(SCC(=O)c2ccc(Cl)cc2)nnc1-c1ccc2c(c1)OCO2	n	n	n	n
Cc1ccc(C(C)C)c(OCCN)c1	n	n	n	n
CCOc1ccccc1CNC(CC)CO (configuration not stated)	n	n	n	n
Cc1ccc(OCC(=O)Nc2ccc(O)c(-c3nc4ccccc4o3)c2)cc1	89	n	n	n
Cc1ccc(N2CCN(C(=S)Nc3ccccc3)CC2)cc1	n	n	n	n
CCn1ncc(Br)c1C(=O)N(C)C12CC3CC(CC(C3)C1)C2	87	n	n	n
Nc1c(C(=O)NCc2ccc(F)cc2)c2nc3ccccc3nc2n1CCCN1CCOCC1	n	x	n	n
Cc1ccc(CSCC(=O)NCc2cccs2)cc1	n	n	n	n
NNc1nc2sc3c(c2c(=O)n1Cc1ccccc1)CCC3	n	n	n	x
Cc1ccc(NC(=O)Nc2nc(-c3ccc(C)s3)cs2)cc1	86.3	x	n	n
COc1cnc(-c2ccccc2)nc1Oc1ccccc1C	n	x	x	n
SMILES	CHOP inhibitor	S1P3 antagonist	Mdm2 ligase inh	Hsp70 activator
O=C(Nc1nccs1)C1CCCN1S(=O)(=O)c1ccc(Cl)cc1 (configuration not stated)	n	n	n	n
Cc1ccc(SCc2cc(=O)[nH]c(N3CCN(Cc4ccccc4)CC3)n2)cc1	90	n	n	n
C=CCn1c(SCC(=O)NNC(=O)Nc2ccc(C)cc2)nnc1-c1ccccc1	n	n	n	x
Cc1cc(C)cc(Oc2nc(C(F)(F)F)nc3ccccc23)c1	72	x	n	n
Cc1cccc(C)c1NC(=O)CSc1nc(C)c(CC(=O)c2ccc(Br)cc2)c(C)c1C#N	91	x	n	n
O=C(COc1c(Cl)cccc1Cl)NN1C(=O)CSC1=S	n	n	n	n
Cc1cccc(NC(=O)Cn2c(O)c(N=NC(=O)c3ccccc3O)c3ccccc32)c1	83	n	n	n
CCCSc1ccc2nc(-c3ccccc3)cn2c1	86	n	n	n
COc1ccc(S(=O)(=O)NC2CCCCC2)cc1C	83	n	n	n
CCOC(=O)c1ccccc1NC(=O)CSc1ncc(C(=O)OCC)c(N)n1	74.5	n	n	n
CN1CCN(Cc2c(O)ccc3occ(C(=O)c4ccccc4)c23)CC1	n	n	n	n
CCOc1ccc(-n2c(SC(C)C)nc3c(c2=O)SCC3)cc1	78	x	n	n
CC(NS(=O)(=O)c1ccc(F)cc1)C(c1cccs1)N1CCOCC1 (configuration not stated)	n	n	x	n
Cc1ccc(/C=N/N2CCN(Cc3cccc4ccccc34)CC2)o1	72	x	n	n
CC1(C)Cc2c(sc3c2c(=N)n(Cc2ccco2)c(=O)n3Cc2ccccc2)CO1	70	n	n	n
O=C(Nc1ccccc1)c1ccccc1CCc1ccccc1	n	x	n	n
COc1ccc2c(CC(=O)Nc3ccc(OC)c(NS(=O)(=O)c4ccc(F)cc4)c3)coc2c1	n	81.1	n	n
Cc1ccccc1NC(=O)N1CCN(S(=O)(=O)c2ccccc2)CC1	n	n	n	n
Cc1cc(C(=O)Nc2sc(C)c(C)c2C#N)c(C)o1	75	n	n	n
N/C(=N\OC(=O)c1ccc(Cl)cc1Cl)c1ccccn1	79	n	n	n
Cc1ccc(Cl)c(NC(=O)COC(=O)c2ccccc2C(=O)c2ccc(Cl)c([N+](=O)[O-])c2)c1Cl	n	n	n	n
O=C1C=C(N(CCO)Cc2ccccc2)c2ccccc2C1=O	89.4	n	n	n
CC1(C)Cc2c(sc3c2c(=N)n(Cc2ccco2)c(=O)n3Cc2ccc(Cl)cc2)CO1	n	x	n	n
CCNC(=O)CSc1nnc(-c2cc(-c3ccc(Cl)cc3)nc3ccccc23)o1	n	n	n	n
CCc1c(C)c(C#N)c2nc3ccccc3n2c1N(C)C	n	n	n	n
SMILES	CHOP inhibitor	S1P3 antagonist	Mdm2 ligase inh	Hsp70 activator
O=C(NCc1ccccc1)C1CCCN(S(=O)(=O)c2cccnc2)C1 (configuration not stated)	n	n	n	n
Cc1ccccc1OCC(=O)N/N=C/c1cc2ccccc2nc1Cl	n	x	n	n
O=C(O)/C=C/C(=O)N1CCN(c2cccc(Cl)c2)CC1	n	n	n	n
CCCCCCCCCCS(=O)(=O)N/N=C/c1ccccc1OC	82	n	n	n
CC(C)CC(NC(=O)C1CCC(C)CC1)C(=O)Nc1ccc2c(c1)OCCO2 (configuration not stated)	n	x	n	n
COc1ccc(-c2c(C#N)c(N)nc(Sc3ccc(Cl)cc3)c2C#N)cc1	74	n	n	x
Cn1nnnc1SCC(=O)Nc1ccc(Cl)c(S(=O)(=O)N2CCOCC2)c1	n	n	n	x
S=c1nc(-c2ccco2)[nH][nH]1	74	x	n	n
O=C(Nc1nnc(-c2ccc3c(c2)CCCC3)o1)c1ccccc1	100	x	n	n
COc1cc(SC)ccc1C(=O)Nc1ccc(Cl)cn1	86.2	n	n	n
NS(=O)(=O)c1ccc(NCc2cc(Cl)ccc2OCc2ccccc2F)cc1	70	x	n	n
C=CCc1cccc(/C=N/c2ncn[nH]2)c1O	n	x	n	n
COc1ccc(N2C(=O)CSC23CCC(C(C)(C)C)CC3)cc1 (configuration not stated)	79	x	n	n
